This sample holds only a part of the variants without activity.
B1: tRNA (parent)
chain: GUUCCGUUGGCGUAAUGGUAACGCGUCUCCCUCCUAAGGAGAAGACUGCGGGUUCGAGUCCCGUACGGAACG

Variants of: B1
Assay: yeast fitness relative to wild type (ratio to wild type); higher = fitter; tRNA-Arg(CCU), competitive growth, 37 C, YPD
Method in brief: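 Genotype frequency changes were the basis for Darwinian fitness relative to wild type. The frequencies came from 100-nucleotide paired-end sequencing of gene amplicons from the start population and each end population of pooled yeast strains with tRNA-Arg(CCU) gene variants at the native locus. Competition ran in YPD at 37°C for 24 hours in six replicates, genotypes needed ≥ 100 starting reads, and estimates < 0.5 were set to 0.5.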

Row | Variant | yeast fitness
1 | G9C U16C C30U U32G | ≤ 0.5
2 | G9U A21C A42U G44C U53C | ≤ 0.5
3 | G10A C29A | 0.574
4 | G9C U13C C30A C46A G48C A70C | 0.548
5 | G10A A36U A43G | 0.607
6 | G9U C29G A65U | ≤ 0.5
7 | G10A C61A | ≤ 0.5
8 | G9C G68C A69C | ≤ 0.5
9 | G10A A14U C30U A37C U53A | ≤ 0.5
10 | G9C U13A G25A A65U | ≤ 0.5
11 | G10A C30U U47A | ≤ 0.5
12 | G10A C30U C60G C66U | ≤ 0.5
13 | G10A C29A A57C U59A | ≤ 0.5
14 | G9C U28C | 0.675
15 | G10A C24U A36C | ≤ 0.5
16 | G10A A42G A65G | ≤ 0.5
17 | G9C G41C A45U G50A G67C | 0.616
18 | G10A C31A G38C G44A A65G | ≤ 0.5
19 | G10A C30G G68A | ≤ 0.5
20 | G10A C22U | 0.647
21 | G10A C55G C60A C66A A69U | ≤ 0.5
22 | G10A A14U C31A U35G C46A A65U | ≤ 0.5
23 | G10A C11U U35A C61U | ≤ 0.5
24 | G10A C30A C62A | ≤ 0.5

Row | Variant | yeast fitness
25 | G9C U28C A42U U47C | 0.54
26 | G10A A14C C22U | ≤ 0.5
27 | G10A A69C A70C | ≤ 0.5
28 | G10A C60A | 0.691
29 | G10A C11A A15C C24A | ≤ 0.5
30 | G10A C30U C33G | 0.538
31 | G9C U19C G48A | 0.901
32 | G10A C30A C55A G58A | ≤ 0.5
33 | G9C U19C C31A C55U A69C | 0.547
34 | G10A C30U C34U A42G A69C A70G | ≤ 0.5
35 | G10A C29A C66U G67U G68A | 0.56
36 | G9U C33U A43U U59G | 0.676
37 | G9U G68C | 0.77
38 | G10A A15G C34G G68A | ≤ 0.5
39 | G10A A15G C34G G68C | ≤ 0.5
40 | G9C U32C A36G | ≤ 0.5
41 | G10A C11U C24A C55G | 0.595
42 | G10A A15G G38C | ≤ 0.5
43 | G9C U26A U47C G48A C49U G56A G67C A69G | ≤ 0.5
44 | G10A A36C A43U | 0.573
45 | G10A A57U A65C A70G | ≤ 0.5
46 | G10A C27G C33G G41C A65G G68A | ≤ 0.5
47 | G9C U13G U28C G41C A43C A45U U47C C49G U53G A69C | ≤ 0.5
48 | G10A C24A G52U | ≤ 0.5

Row | Variant | yeast fitness
49 | G9C U19C G23C U59A G68C | 0.548
50 | G10A A15U A70G | ≤ 0.5
51 | G10A C29U G44C | ≤ 0.5
52 | G10A C30U C34U A42G A57C | ≤ 0.5
53 | G10A A37U A65U | ≤ 0.5
54 | G10A A14U A20G U26G C31G C34G A42U A43C G50C G63A | ≤ 0.5
55 | G9C U16C A42C | ≤ 0.5
56 | G9C G44C C66U | 0.568
57 | G10A A57U A65U | ≤ 0.5
58 | G10A A21G A65U A69C | 0.777
59 | G10A C24A A43C | ≤ 0.5
60 | G10A C31U C34A A40G U59A | 0.596
61 | G10A A15C G25A C55G U59C C60U G67U | ≤ 0.5
62 | G9C U13A G25A A40C A57C C61A G67A | 0.553
63 | G10A C30G | 0.511
64 | G10A C30A | 0.64
65 | G10A C30U | 0.748
66 | G9U A43G | 0.817
67 | G9U G63A A65U | ≤ 0.5
68 | G10A C34A U35A U54C | 0.522
69 | G10A C24G C34U G63C | ≤ 0.5
70 | G10A C22U G56C A70U | ≤ 0.5
71 | G10A C27G G38A A42G | 0.661
72 | G10A A14G C33U | ≤ 0.5

Row | Variant | yeast fitness
73 | G10A C30U C33G U64C | 0.662
74 | G9C U32C A36G A70U | ≤ 0.5
75 | G9C G51C G52A C60A A70U | ≤ 0.5
76 | G10A A14G C27U A40C U47A G48C | ≤ 0.5
77 | G10A C29A U35A G56A G67C | ≤ 0.5
78 | G10A A45C C49U | 0.652
79 | G10A A21U | 0.609
80 | G10A A21G | 0.878
81 | G10A A21C | 0.693
82 | G9C U13A G25A A40C A57C C61A | ≤ 0.5
83 | G9C U19C C31A G58C A70U | ≤ 0.5
84 | G10A C24U C60U | ≤ 0.5
85 | G9C G44A | 0.673
86 | G10A A57C C66G | ≤ 0.5
87 | G10A A21G C22A C31A A40G C46G | ≤ 0.5
88 | G10A A15C C34A C49U C61G | 0.603
89 | G10A C22G G58C | ≤ 0.5
90 | G10A A69G | 0.641
91 | G10A A69C | 0.858
92 | G10A A69U | 0.732
93 | G9C U32A C55U A57U C62A | ≤ 0.5
94 | G10A A14C C27G C46G A65G | ≤ 0.5
95 | G10A A45U G48A | ≤ 0.5
96 | G10A A20C G38A G41A C49U A65U | ≤ 0.5

Row | Variant | yeast fitness
97 | G10A C31G G44A G56C | ≤ 0.5
98 | G9C U26A | 0.613
99 | G10A A15U A21C G25C C66U G67U G68A | ≤ 0.5
100 | G10A A37U | 0.622
101 | G10A A37C | 0.741
102 | G10A A37G | 0.551
103 | G10A A21C A57U | ≤ 0.5
104 | G10A A36C A37G C49A | ≤ 0.5
105 | G9C U13C | 0.626
106 | G10A C33U A65U | ≤ 0.5
107 | G10A A21C C66U | 0.531
108 | G9U | 0.955
109 | G10A A20U U35C G48C C60A | ≤ 0.5
110 | G9C U13C C30G C61U | ≤ 0.5
111 | G9C U26C C34G A37G | 0.591
112 | G10A A14C C34U A42G A65U G68A | ≤ 0.5
113 | G10A A21C C24A A65C G68C | ≤ 0.5
114 | G9U C11A A14G C24U G41C C55G | ≤ 0.5
115 | G10A A20G U26C A69C A70G | ≤ 0.5
116 | G10A C11A A14G A15G G38A | ≤ 0.5
117 | G10A C29G G39C | ≤ 0.5
118 | G10A C11U C29A C34A G44A A69C | ≤ 0.5
119 | G10A C27G | 0.551
120 | G10A C27U | 0.817

Row | Variant | yeast fitness
121 | G10A A20C C27G A40G A70C | ≤ 0.5
122 | G10A A20C C27G A40G G56C | ≤ 0.5
123 | G10A C30A C31G A69G | ≤ 0.5
124 | G10A A20G A40C A42C | ≤ 0.5
125 | G9C U28G C29U C49U U54A C55U A70C | ≤ 0.5
126 | G10A A36C C66U | ≤ 0.5
127 | G10A A15G A65U | 0.702
128 | G10A C11U A36G G67C | 0.572
129 | G10A A20U A45U C55U A70C | 0.576
130 | G9C G56A | 0.863
131 | G10A C30A G48A | 0.559
132 | G9C U16G A65U | ≤ 0.5
133 | G10A A20U C30U G56A A65G C66A G68C | ≤ 0.5
134 | G10A A21G C27U A40U | ≤ 0.5
135 | G10A C31G | 0.651
136 | G9C U32G A70C | ≤ 0.5
137 | G10A A43C | 0.811
138 | G10A A43G | 0.65
139 | G9C U19C C29U A36U G67A | ≤ 0.5
140 | G10A C22A A43G C55A | ≤ 0.5
141 | G10A A45U U53G A65C | ≤ 0.5
142 | G9C G50C C60U C62A | ≤ 0.5
143 | G10A C29U C30G C34A | ≤ 0.5
144 | G9U C34U G41A | ≤ 0.5

Row | Variant | yeast fitness
145 | G10A A15C C34A G56A | ≤ 0.5
146 | G10A A15C G39C | ≤ 0.5
147 | G10A C22U A70U | ≤ 0.5
148 | G10A A45C | 0.66
149 | G10A A45U | 0.673
150 | G10A A43G G50A | 0.573
151 | G9U G39C A70C | ≤ 0.5
152 | G10A C31U A37G | 0.796
153 | G9C U19C C24U C27A G68A | ≤ 0.5
154 | G10A A15U A21C G25C | 0.533
155 | G10A C24U | 0.977
156 | G10A C24G | 0.517
157 | G10A A15U A21C G25C C62A | ≤ 0.5
158 | G10A A15U A21C G25C G56A | ≤ 0.5
159 | G10A A14U U19A G23C C29A C66A | ≤ 0.5
160 | G9U A69C | 0.909
161 | G10A C30A A42G A43U | ≤ 0.5
162 | G10A C24A G56C | ≤ 0.5
163 | G10A A37C A42G | ≤ 0.5
164 | G10A A37U G39A A57U | ≤ 0.5
165 | G9C G51C G58A | ≤ 0.5
166 | G9U C22G A70U | 0.623
167 | G10A C27A A37U G52A U54C G56C A57G | ≤ 0.5
